Source: ChEMBL document CHEMBL5532739, “Competitive Microarray Screening Reveals Functional Ligands for the DHX15 RNA G-Quadruplex” (ACS Med Chem Lett, 2024)
Blank lines part the entries; values can stand above or below the compound they belong to. Activity calls are given as the source filed them. No cut-off for these calls is given here.

Key:
Quadruplex RNA [1] = experiment: Binding affinity to DHX15 rG4 (unknown origin) assessed as dissociation constant measured after 320 secs by SPR analysis; assay type: nucleic-acid assay
Quadruplex RNA [2] = experiment: Displacement of ThT from DHX15 rG4 (unknown origin) at upto 100 uM measured after 15 mins by FID assay relative to control; assay type: nucleic-acid assay
How it was run: (§1)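 Fluorescent intercalator displacement on DHX15 rG4, dose-dependent, using thioflavin T or Hoechst 33258 (groove binder) as probe; displacement measured as loss of probe fluorescence.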

Quadruplex RNA [3] = experiment: Displacement of Hoechst 33258 from DHX15 rG4 (unknown origin) at 100 uM measured after 15 mins by FID assay relative to control; assay type: nucleic-acid assay; how it was run: as §1
Quadruplex RNA [4] = experiment: Binding affinity to DHX15 rG4 (unknown origin) assessed as induction of RNA G quadruplex formation by measuring increase in intensity at 4 to 20 uM in presence of KCl by circular dichroism method; assay type: nucleic-acid assay; conditions: dose 4-20 µM
Quadruplex RNA [5] = experiment: Binding affinity to DHX15 rG4 (unknown origin) assessed as thermal stability by measuring change in melting temperature at 50 uM by circular dichroism method; assay type: nucleic-acid assay
How it was run: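 CD thermal melt of DHX15 rG4 with 50 μM analyte present; stabilization reported as ΔTm.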

[6] = Inhibition of DHX15 mRNA translation in rabbit reticulocyte lysate transfected with DHX15-G4-WT-FL incubated for 15 mins by firefly luciferase assay; assay type: functional, subcellular, Oryctolagus cuniculus
How it was run: (§2)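 Cell-free translation: in vitro transcribed firefly luciferase reporter RNAs carrying DHX15 5' region (WT or G4-deleted) incubated in rabbit reticulocyte lysate with analyte, dose-dependent; luciferase activity as translation read-out; IC50 from dose-response.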

[7] = Inhibition of DHX15 mRNA translation in rabbit reticulocyte lysate transfected with DHX15-G4-WT-FL at upto 50 uM incubated for 15 mins by firefly luciferase assay relative to control; assay type: functional, Oryctolagus cuniculus; conditions: 0.25 h, up to 50 µM; how it was run: as §2
Reticulocyte [8] = experiment: Inhibition of DHX15 mRNA translation in rabbit reticulocyte lysate transfected with DHX15-G4-Del-FL at upto 50 uM incubated for 15 mins by firefly luciferase assay; assay type: functional, subcellular; conditions: Oryctolagus cuniculus; how it was run: as §2
[9] = Inhibition of DHX15 mRNA translation in rabbit reticulocyte lysate transfected with DHX15-G4-WT-FL at 10 uM incubated for 15 mins by firefly luciferase assay relative to control; assay type: functional; conditions: Oryctolagus cuniculus, 0.25 h; how it was run: as §2
Reticulocyte [10] = experiment: Inhibition of DHX15 mRNA translation in rabbit reticulocyte lysate transfected with DHX15-G4-Del-FL at 10 uM incubated for 15 mins by firefly luciferase assay; assay type: functional, subcellular; conditions: Oryctolagus cuniculus; how it was run: as §2

- Kd (Quadruplex RNA [1]): 12.6 µM
- Activity (Quadruplex RNA [2]): 50%
- Activity (Quadruplex RNA [3]): 20%
- Activity (Quadruplex RNA [4]): Active
- ΔTm (Quadruplex RNA [5]): 3.6 °C
- IC50 [6]: 22.9 µM
- inhibition (Reticulocyte [8]): inactive
SMILES: Nc1cc2[nH]c(=O)[nH]c2cc1N1CCCC1
- inhibition (INH) [7]: 57%

- inhibition (Reticulocyte [10]): inactive
SMILES: CN(C)c1ccc(Nc2c3ccc(NC(=O)CCN4CCCC4)cc3nc3cc(NC(=O)CCN4CCCC4)ccc23)cc1
- inhibition at 10 µM [9]: 67%

- Kd (Quadruplex RNA [1]): > 100 µM
SMILES: O=C(O)[C@H]1Cc2ccccc2CN1

- Kd (Quadruplex RNA [1]): > 100 µM
SMILES: O=C(O)[C@@H]1Cc2ccccc2CN1
